ChEMBL document CHEMBL1157623, “Benzyl 1,2,3,5,11,11a-hexahydro-3,3-dimethyl-1-oxo-6H-imidazo[3',4':1,2]pyridin[3,4-b]indole-2-substituted acetates: One-pot-preparation, anti-tumor activity, docking toward DNA and 3D QSAR analysis” (Bioorg Med Chem, 2010)

Columns and labels:
[1] = test system: CCRF S-180; assay: Antitumor activity against mouse S180 cells xenografted in ICR mouse assessed as tumor weight at 1 mg/kg, ip administered 24 hrs after tumor implantation daily for 7 consecutive days measured after 24 hrs of last dose (Rvb=1.602 +/- 0.391 g); format: functional; details: route intraperitoneal
[2] = test system: PC-3; assay: Antiproliferative activity against human PC3 cells after 3 days by sulforhodamine B assay; format: functional, cell-based; details: PC-3, 72 h
Outline: (§1)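 Freshly trypsinized cells seeded at 5000 per well; compounds added from DMSO-diluted stock at 60, 6, 0.6, 0.06 and 0.006 µM. After 3 days, attached cells were fixed with cold 10% trichloroacetic acid, stained with 0.4% sulforhodamine B, the bound dye solubilized, and absorbance read at 562 nm. IC50 is the concentration reducing cell growth by 50%, averaged from at least three independent determinations.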

[3] = Antiproliferative activity against human KBVIN cells after 3 days by sulforhodamine B assay; format: functional, cell-based; details: 72 h; outline: as §1
[4] = test system: A549; assay: Antiproliferative activity against human A549 cells after 3 days by sulforhodamine B assay; format: functional, cell-based; details: A549, 72 h; outline: as §1
[5] = test system: KB; assay: Antiproliferative activity against human KB cells after 3 days by sulforhodamine B assay; format: functional, cell-based; details: 72 h; outline: as §1
[6] = Lipophilicity, log K at 10 uM after 40 mins by HPLC analysis; format: physicochemical
Outline: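 Sample at 10^-5 M analysed by reversed-phase C18 HPLC, eluted with CH3OH/H2O 0.7/0.3 at 1 mL/min for 40 min, UV detection at 254.8 nm. Retention time tR recorded; acetone peak taken as t0 (1.591 min). Log K = Log[(tR − t0)/t0].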

[7] = test system: MCF7; assay: Antiproliferative activity against human MCF7 cells after 3 days by sulforhodamine B assay; format: functional, cell-based; details: MCF7, 72 h; outline: as §1
[8] = test system: Mus musculus; assay: Toxicity in ICR mouse xenografted with mouse S180 cells assessed as spleen weight at 1 mg/kg, ip administered 24 hrs after tumor implantation daily for 7 consecutive days measured after 24 hrs of last dose (Rvb=0.22 +/- 0.04 g); format: organism-based, CCRF S-180; parameters: dose 1 mg/kg, route intraperitoneal; details: in vivo
[9] = test system: Mus musculus; assay: Toxicity in ICR mouse xenografted with mouse S180 cells assessed as femur weight at 1 mg/kg, ip administered 24 hrs after tumor implantation daily for 7 consecutive days measured after 24 hrs of last dose (Rvb=0.056 +/- 0.006 g); format: organism-based, CCRF S-180; parameters: dose 1 mg/kg, route intraperitoneal; details: in vivo
[10] = test system: Mus musculus; assay: Toxicity in ICR mouse assessed as mortality up to 500 mg/kg, ip measured after 7 days post dose; format: organism-based; parameters: dose 500 mg/kg, route intraperitoneal; details: in vivo, 168 h
Outline: (§2)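 ICR mice, 10–12 weeks old, of both sexes (six males and six females, 12 per group), housed at 21 °C and fasted overnight with water available. They received a single ip injection of 10, 100 or 500 mg/kg in 0.2 mL 0.9% saline. Mice were watched continuously for 7 days for neurotoxic behaviour or death, then killed on day 7 and checked macroscopically (heart, liver, kidneys). LD50 was estimated graphically.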

[11] = test system: Mus musculus; assay: Toxicity in ICR mouse xenografted with mouse S180 cells assessed as liver weight at 1 mg/kg, ip administered 24 hrs after tumor implantation daily for 7 consecutive days measured after 24 hrs of last dose (Rvb=2.36 +/- 0.20 g); format: organism-based, CCRF S-180; parameters: dose 1 mg/kg, route intraperitoneal; details: in vivo
[12] = Toxicity in ip dosed ICR mouse measured after 7 days post dose; format: organism-based; details: in vivo; outline: as §2
[13] = test system: Mus musculus; assay: Toxicity in ICR mouse xenografted with mouse S180 cells assessed as heart weight at 1 mg/kg, ip administered 24 hrs after tumor implantation daily for 7 consecutive days measured after 24 hrs of last dose (Rvb=0.17 +/- 0.01 g); format: organism-based, CCRF S-180; parameters: dose 1 mg/kg, route intraperitoneal; details: in vivo
[14] = test system: Mus musculus; assay: Toxicity in ICR mouse xenografted with mouse S180 cells assessed as kidney weight at 1 mg/kg, ip administered 24 hrs after tumor implantation daily for 7 consecutive days measured after 24 hrs of last dose (Rvb=0.23 +/- 0.02 g); format: organism-based, CCRF S-180; parameters: dose 1 mg/kg, route intraperitoneal; details: in vivo
[15] = test system: Mus musculus; assay: Toxicity in ICR mouse xenografted with mouse S180 cells assessed as brain weight at 1 mg/kg, ip administered 24 hrs after tumor implantation daily for 7 consecutive days measured after 24 hrs of last dose (Rvb=0.31 +/- 0.01 g); format: organism-based, CCRF S-180; parameters: dose 1 mg/kg, route intraperitoneal; details: in vivo
[16] = test system: Mus musculus; assay: Toxicity in ICR mouse xenografted with mouse S180 cells assessed as body weight at 1 mg/kg, ip administered 24 hrs after tumor implantation daily for 7 consecutive days measured after 24 hrs of last dose (Rvb=33.3 +/- 2.32 g); format: organism-based, CCRF S-180; parameters: dose 1 mg/kg, route intraperitoneal; details: in vivo
[17] = test system: Mus musculus; assay: Toxicity in ICR mouse assessed as change in liver weight at 10 to 500 mg/kg, ip measured on day 7 post dose by necroscopy; format: organism-based; parameters: dose 10-500 mg/kg, route intraperitoneal; details: in vivo
[18] = test system: Mus musculus; assay: Toxicity in ICR mouse assessed as change in kidney weight at 10 to 500 mg/kg, ip measured on day 7 post dose by necroscopy; format: organism-based; parameters: dose 10-500 mg/kg, route intraperitoneal; details: in vivo
[19] = test system: Mus musculus; assay: Toxicity in ICR mouse assessed as change in heart weight at 10 to 500 mg/kg, ip measured on day 7 post dose by necroscopy; format: organism-based; parameters: dose 10-500 mg/kg, route intraperitoneal; details: in vivo
[20] = test system: Mus musculus; assay: Neurotoxicity in ICR mouse assessed as occurrence of neurotoxic behavior at 10 to 500 mg/kg, ip measured up to 7 days post dose; format: toxicity, organism-based; parameters: dose 10-500 mg/kg, route intraperitoneal; details: in vivo, 168 h
Outline: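 Healthy ICR mice, 10–12 weeks old, 12 per group (six male, six female), fasted overnight with water available. Single ip injection of 10, 100 or 500 mg/kg in 0.2 mL 0.9% saline. Monitored continuously up to 7 days for abnormal behavior (tremor, twitch, jumping, tetanus, supination) or death. Sacrificed on day 7; heart, liver and kidneys checked macroscopically.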

Row | Compound | Activity [1] | IC50 [2] | IC50 [3] | IC50 [4] | IC50 [5] | log K [6] | IC50 [7] | Activity [8] | Activity [9] | Activity [10] | Activity [11] | LD50 at 168 h [12] | Activity [13] | Activity [14] | Activity [15] | Activity [16] | Activity [17] | Activity [18] | Activity [19] | Activity [20]
1 | CCC(C)[C@@H](C(=O)OCc1ccccc1)N1C(=O)[C@@H]2Cc3c([nH]c4ccccc34)CN2C1(C)C (stereo partly drawn) | 2.846 g | 10.3 µM | 50.9 µM | 43.6 µM | 50.1 µM | 0.8 | 21.1 µM | – | – | – | – | – | – | – | – | – | – | – | – | –
2 | CC(C)[C@@H](C(=O)OCc1ccccc1)N1C(=O)[C@@H]2Cc3c([nH]c4ccccc34)CN2C1(C)C | 2.003 g | 8.47 µM | 52.2 µM | 44.9 µM | 52 µM | 0.73 | 33.7 µM | – | – | – | – | – | – | – | – | – | – | – | – | –
3 | CC1(C)N(CC(=O)OCc2ccccc2)C(=O)[C@@H]2Cc3c([nH]c4ccccc34)CN21 | 0.916 g | 9.98 µM | 12.2 µM | 7.92 µM | 22.5 µM | 0.32 | 10.4 µM | 0.24 g | 0.055 g | Non-toxic | 2.25 g | > 500 mg/kg | 0.16 g | 0.22 g | 0.3 g | 33.75 g | Non-toxic | Non-toxic | Non-toxic | Non-toxic
4 | COc1cccc2c1C(=O)c1c(O)c3c(c(O)c1C2=O)C[C@@](O)(C(=O)CO)C[C@@H]3O[C@H]1C[C@H](N)[C@H](O)[C@H](C)O1 [DOXORUBICIN] | 0.817 g | – | – | – | – | – | – | 0.11 g | 0.046 g | – | 2 g | – | 0.15 g | 0.19 g | 0.32 g | 27.28 g | – | – | – | –
5 | CC1(C)N2Cc3[nH]c4ccccc4c3C[C@H]2C(=O)N1[C@@H](Cc1ccccc1)C(=O)OCc1ccccc1 | 1.6 g | 40.6 µM | 41.1 µM | 35.3 µM | 46.4 µM | 1.05 | 43 µM | – | – | – | – | – | – | – | – | – | – | – | – | –
6 | CC1(C)N2Cc3[nH]c4ccccc4c3C[C@H]2C(=O)N1[C@@H](Cc1ccc(O)cc1)C(=O)OCc1ccccc1 | 1.046 g | 0.69 µM | 8.35 µM | 0.12 µM | 18 µM | 0.49 | 4.44 µM | 0.23 g | 0.056 g | Non-toxic | 2.35 g | > 500 mg/kg | 0.16 g | 0.23 g | 0.32 g | 35.85 g | Non-toxic | Non-toxic | Non-toxic | Non-toxic
7 | CC1(C)N2Cc3[nH]c4ccccc4c3C[C@H]2C(=O)N1[C@@H](COCc1ccccc1)C(=O)OCc1ccccc1 | 1.793 g | 13.9 µM | 42.3 µM | 23.3 µM | 38.2 µM | 1.02 | 19.8 µM | – | – | – | – | – | – | – | – | – | – | – | – | –
8 | CC1(C)N2Cc3[nH]c4ccccc4c3C[C@H]2C(=O)N1[C@@H](CCCCNC(=O)OCc1ccccc1)C(=O)OCc1ccccc1 | 1.613 g | 4.24 µM | 30.6 µM | 8.34 µM | 32.9 µM | 0.87 | 4.61 µM | – | – | – | – | – | – | – | – | – | – | – | – | –
9 | CC1(C)N2Cc3[nH]c4ccccc4c3C[C@H]2C(=O)N1[C@@H](CC(N)=O)C(=O)OCc1ccccc1 | 1.604 g | 17 µM | 50.1 µM | 39.6 µM | 43.5 µM | 0.16 | 20.2 µM | – | – | – | – | – | – | – | – | – | – | – | – | –
10 | C[C@@H](C(=O)OCc1ccccc1)N1C(=O)[C@@H]2Cc3c([nH]c4ccccc34)CN2C1(C)C | 1.418 g | 48 µM | 55.7 µM | 59.1 µM | 60.3 µM | 0.44 | 57 µM | – | – | – | – | – | – | – | – | – | – | – | – | –
11 | CC1(C)N2Cc3[nH]c4ccccc4c3C[C@H]2C(=O)N1[C@@H](CCC(=O)OCc1ccccc1)C(=O)OCc1ccccc1 | 1.578 g | 35.4 µM | 37.9 µM | 33.6 µM | 40 µM | 1.05 | 37 µM | – | – | – | – | – | – | – | – | – | – | – | – | –
12 | CC(C)C[C@@H](C(=O)OCc1ccccc1)N1C(=O)[C@@H]2Cc3c([nH]c4ccccc34)CN2C1(C)C | 2.05 g | 7.06 µM | 32.5 µM | 30.6 µM | 41.1 µM | 0.92 | 14.7 µM | – | – | – | – | – | – | – | – | – | – | – | – | –
13 | CC1(C)N2Cc3[nH]c4ccccc4c3C[C@H]2C(=O)N1[C@@H](CCC(N)=O)C(=O)OCc1ccccc1 | 1.696 g | 10 µM | 40 µM | 38.4 µM | 42.1 µM | 0.25 | 20.4 µM | – | – | – | – | – | – | – | – | – | – | – | – | –
